Laboratory results reported in the M2OR odorant receptor database.
Where a chain is given by its changes, count along the chain named.

Experiments:
Conditions in all cases: stereoisomer not certain
O51F1 [1] = test system: T1, O51F1
T1 sequence (whole entry): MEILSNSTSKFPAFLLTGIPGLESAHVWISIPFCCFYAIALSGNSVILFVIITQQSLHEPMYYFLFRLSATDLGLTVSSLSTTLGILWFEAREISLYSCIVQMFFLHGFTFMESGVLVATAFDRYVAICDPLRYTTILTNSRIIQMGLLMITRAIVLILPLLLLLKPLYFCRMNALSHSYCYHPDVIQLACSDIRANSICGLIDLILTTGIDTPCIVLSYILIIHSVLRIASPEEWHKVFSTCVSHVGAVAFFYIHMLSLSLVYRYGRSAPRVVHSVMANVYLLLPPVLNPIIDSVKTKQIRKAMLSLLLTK
In short: (§1)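 Assay methods differ from source to source, frequently being transient luciferase assays in mammalian cell lines. For each receptor–molecule pair, the label responsive (active) applies when the original authors judged the measured signal statistically different from baseline, and non-responsive (inactive) applies otherwise.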

O51F1 [2] = test system: T2, O51F1; remark: listed apart in the source
T2 sequence (whole entry): T1 sequence (whole entry) with A13T
In short: as §1

O51F2 Y341S = test system: T3, O51F2 Y341S
T3 sequence (whole entry): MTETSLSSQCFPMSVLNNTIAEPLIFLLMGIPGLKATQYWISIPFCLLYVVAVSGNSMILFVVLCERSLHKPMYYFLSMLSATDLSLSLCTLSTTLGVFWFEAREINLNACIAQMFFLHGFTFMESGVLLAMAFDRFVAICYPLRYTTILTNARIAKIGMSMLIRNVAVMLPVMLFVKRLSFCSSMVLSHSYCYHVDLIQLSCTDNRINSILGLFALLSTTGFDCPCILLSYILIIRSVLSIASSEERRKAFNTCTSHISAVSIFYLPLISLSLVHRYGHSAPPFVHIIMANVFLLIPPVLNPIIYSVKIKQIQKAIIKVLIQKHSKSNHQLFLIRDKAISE
In short: as §1

O51G1 = test system: T4, O51G1
T4 sequence (whole entry): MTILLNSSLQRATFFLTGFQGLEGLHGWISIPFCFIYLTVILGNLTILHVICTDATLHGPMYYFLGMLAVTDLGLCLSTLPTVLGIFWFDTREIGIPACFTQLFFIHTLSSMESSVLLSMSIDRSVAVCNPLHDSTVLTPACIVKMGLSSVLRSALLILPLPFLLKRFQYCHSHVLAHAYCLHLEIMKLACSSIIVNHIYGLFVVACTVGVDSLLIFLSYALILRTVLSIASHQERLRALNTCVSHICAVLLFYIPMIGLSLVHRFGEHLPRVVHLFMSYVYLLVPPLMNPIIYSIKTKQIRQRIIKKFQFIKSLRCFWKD
In short: as §1

O51I1 V164L = test system: T5, O51I1 V164L
T5 sequence (whole entry): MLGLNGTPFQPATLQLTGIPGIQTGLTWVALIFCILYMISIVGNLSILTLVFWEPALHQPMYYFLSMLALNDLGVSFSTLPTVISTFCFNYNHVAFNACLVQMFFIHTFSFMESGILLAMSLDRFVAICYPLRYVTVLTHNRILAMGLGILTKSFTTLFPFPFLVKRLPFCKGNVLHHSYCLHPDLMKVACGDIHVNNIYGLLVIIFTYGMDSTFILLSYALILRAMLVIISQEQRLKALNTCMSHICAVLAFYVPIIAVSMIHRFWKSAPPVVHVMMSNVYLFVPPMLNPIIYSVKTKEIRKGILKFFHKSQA
In short: as §1

O51J1 R75H I202V = test system: T6, O51J1 R75H I202V
T6 sequence (whole entry): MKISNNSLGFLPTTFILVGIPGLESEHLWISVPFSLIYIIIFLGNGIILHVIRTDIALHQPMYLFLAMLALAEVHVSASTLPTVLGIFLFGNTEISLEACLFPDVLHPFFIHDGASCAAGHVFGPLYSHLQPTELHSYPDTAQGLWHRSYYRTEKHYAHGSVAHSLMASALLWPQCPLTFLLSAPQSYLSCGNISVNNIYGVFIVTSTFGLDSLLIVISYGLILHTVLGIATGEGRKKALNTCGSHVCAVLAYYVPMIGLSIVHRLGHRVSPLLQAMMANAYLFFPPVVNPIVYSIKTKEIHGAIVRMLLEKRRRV
In short: as §1

O51L1 = test system: T7, O51L1
T7 sequence (whole entry): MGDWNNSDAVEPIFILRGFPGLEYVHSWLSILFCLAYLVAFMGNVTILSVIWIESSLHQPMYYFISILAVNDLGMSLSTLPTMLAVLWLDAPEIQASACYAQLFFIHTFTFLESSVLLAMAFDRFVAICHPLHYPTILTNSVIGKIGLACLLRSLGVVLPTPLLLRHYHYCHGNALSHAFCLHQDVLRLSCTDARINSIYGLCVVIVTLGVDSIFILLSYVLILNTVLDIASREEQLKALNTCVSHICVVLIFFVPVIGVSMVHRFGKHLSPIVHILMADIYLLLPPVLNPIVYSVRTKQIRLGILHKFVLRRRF
In short: as §1

O51T1 = test system: T8, O51T1
T8 sequence (whole entry): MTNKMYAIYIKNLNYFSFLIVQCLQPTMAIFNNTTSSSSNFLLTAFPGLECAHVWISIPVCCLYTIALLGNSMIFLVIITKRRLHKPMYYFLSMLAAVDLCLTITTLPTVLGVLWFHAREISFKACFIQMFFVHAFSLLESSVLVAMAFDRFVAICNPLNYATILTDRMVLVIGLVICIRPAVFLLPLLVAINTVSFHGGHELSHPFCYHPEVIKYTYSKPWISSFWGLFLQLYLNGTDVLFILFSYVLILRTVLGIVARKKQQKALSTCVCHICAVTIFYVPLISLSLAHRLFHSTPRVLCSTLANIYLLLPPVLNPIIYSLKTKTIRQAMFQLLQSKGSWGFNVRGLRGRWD
In short: as §1

O51V1 L36F N51T G96W = test system: T9, O51V1 L36F N51T G96W
T9 sequence (whole entry): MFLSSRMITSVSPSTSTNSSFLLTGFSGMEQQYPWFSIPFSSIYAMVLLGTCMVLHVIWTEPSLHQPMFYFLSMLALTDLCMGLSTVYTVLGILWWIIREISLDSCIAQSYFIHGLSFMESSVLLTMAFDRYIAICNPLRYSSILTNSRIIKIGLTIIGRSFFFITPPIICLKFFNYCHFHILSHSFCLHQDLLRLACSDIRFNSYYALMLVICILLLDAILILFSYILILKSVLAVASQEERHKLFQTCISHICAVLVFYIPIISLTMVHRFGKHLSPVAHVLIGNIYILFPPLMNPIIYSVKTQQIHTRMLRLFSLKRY
In short: as §1

O52A1 = test system: T10, O52A1
T10 sequence (whole entry): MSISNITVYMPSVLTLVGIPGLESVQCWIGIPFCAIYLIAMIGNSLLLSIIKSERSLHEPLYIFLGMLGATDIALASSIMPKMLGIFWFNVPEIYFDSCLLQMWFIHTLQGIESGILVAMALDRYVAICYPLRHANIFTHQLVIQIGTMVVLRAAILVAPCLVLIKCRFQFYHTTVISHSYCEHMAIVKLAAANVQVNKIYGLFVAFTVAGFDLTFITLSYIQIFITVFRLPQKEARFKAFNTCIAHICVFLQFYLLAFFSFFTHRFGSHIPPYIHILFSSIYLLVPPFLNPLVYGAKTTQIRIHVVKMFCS
In short: as §1

O52B6 V288I = test system: T11, O52B6 V288I
T11 sequence (whole entry): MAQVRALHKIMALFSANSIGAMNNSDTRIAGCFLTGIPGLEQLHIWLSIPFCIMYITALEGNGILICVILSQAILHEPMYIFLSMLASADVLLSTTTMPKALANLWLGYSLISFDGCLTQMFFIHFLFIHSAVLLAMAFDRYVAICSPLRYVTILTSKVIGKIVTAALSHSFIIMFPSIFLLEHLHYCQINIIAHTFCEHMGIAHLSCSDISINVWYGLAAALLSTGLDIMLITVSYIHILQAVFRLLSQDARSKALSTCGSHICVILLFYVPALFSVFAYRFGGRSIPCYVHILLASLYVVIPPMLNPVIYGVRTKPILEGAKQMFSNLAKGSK
In short: as §1

O52E2 R264C = test system: O52E2 R264C
Chain of O52E2 R264C (as listed by the source, stated change not applied): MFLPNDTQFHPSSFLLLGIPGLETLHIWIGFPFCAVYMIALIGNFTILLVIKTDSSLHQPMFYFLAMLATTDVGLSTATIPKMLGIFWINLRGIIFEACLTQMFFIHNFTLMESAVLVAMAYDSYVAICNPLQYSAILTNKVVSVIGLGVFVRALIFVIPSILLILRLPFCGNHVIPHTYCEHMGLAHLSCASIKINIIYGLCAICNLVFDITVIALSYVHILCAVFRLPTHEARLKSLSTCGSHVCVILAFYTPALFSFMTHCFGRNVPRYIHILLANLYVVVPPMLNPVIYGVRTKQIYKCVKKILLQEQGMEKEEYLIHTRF
In short: as §1

O52E4 = test system: O52E4
Chain of O52E4 (as listed by the source): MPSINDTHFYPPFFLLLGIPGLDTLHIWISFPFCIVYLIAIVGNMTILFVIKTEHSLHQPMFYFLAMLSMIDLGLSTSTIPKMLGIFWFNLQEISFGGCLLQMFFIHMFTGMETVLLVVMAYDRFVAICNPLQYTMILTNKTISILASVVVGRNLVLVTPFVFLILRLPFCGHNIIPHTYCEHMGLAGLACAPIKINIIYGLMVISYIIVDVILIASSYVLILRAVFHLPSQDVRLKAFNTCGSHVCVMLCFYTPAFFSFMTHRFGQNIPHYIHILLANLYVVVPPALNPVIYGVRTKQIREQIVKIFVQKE
In short: as §1

O52E5 = test system: O52E5
Chain of O52E5 (as listed by the source): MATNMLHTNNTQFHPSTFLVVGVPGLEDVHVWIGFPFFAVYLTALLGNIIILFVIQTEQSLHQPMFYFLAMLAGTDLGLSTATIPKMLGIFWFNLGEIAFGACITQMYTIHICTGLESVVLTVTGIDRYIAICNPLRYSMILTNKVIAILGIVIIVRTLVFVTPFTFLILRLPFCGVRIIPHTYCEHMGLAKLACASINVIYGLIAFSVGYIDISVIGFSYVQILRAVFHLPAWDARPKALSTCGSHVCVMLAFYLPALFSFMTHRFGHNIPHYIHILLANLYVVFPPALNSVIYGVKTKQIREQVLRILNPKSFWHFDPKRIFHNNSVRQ
In short: as §1

O52E8 = test system: O52E8
Chain of O52E8 (as listed by the source): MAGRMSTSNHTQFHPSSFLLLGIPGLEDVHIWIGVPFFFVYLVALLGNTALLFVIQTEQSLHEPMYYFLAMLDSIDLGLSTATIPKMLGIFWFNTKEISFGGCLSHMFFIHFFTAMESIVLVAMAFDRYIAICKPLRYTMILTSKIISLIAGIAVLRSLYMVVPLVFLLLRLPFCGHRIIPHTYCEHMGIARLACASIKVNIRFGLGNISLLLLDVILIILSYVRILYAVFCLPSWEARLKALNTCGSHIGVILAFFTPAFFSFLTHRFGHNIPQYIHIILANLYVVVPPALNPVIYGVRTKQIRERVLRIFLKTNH
In short: as §1

O52H1 A89T H130R C242R = test system: T12, O52H1 A89T H130R C242R
T12 sequence (whole entry): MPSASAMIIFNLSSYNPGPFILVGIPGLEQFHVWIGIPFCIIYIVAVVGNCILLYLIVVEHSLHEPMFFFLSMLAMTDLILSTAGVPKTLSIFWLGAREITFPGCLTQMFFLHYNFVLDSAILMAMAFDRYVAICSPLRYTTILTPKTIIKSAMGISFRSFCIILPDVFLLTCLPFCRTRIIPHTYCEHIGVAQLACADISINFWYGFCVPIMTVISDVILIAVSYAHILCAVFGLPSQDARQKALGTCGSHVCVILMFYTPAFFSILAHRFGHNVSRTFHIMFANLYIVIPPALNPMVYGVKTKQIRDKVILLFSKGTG
In short: as §1

O52H1 H130R C242R = test system: T13, O52H1 H130R C242R
T13 sequence (whole entry): T12 sequence (whole entry) with T89A
In short: as §1

O52H1 = test system: T14, O52H1
T14 sequence (whole entry): T12 sequence (whole entry) with T89A, R130H, R242C
In short: as §1

O52I2 I74L = test system: T15, O52I2 I74L
T15 sequence (whole entry): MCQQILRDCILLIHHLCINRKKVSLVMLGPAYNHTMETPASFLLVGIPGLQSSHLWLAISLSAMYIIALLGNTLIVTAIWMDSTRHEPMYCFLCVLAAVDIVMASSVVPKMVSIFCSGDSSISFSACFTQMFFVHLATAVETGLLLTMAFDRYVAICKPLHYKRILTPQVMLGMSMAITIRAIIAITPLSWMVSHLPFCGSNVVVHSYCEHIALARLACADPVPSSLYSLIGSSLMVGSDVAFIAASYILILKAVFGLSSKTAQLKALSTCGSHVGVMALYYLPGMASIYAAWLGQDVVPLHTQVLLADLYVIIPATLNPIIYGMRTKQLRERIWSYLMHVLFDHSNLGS
In short: as §1

O51J1 = test system: O51J1
Chain of O51J1 (as listed by the source): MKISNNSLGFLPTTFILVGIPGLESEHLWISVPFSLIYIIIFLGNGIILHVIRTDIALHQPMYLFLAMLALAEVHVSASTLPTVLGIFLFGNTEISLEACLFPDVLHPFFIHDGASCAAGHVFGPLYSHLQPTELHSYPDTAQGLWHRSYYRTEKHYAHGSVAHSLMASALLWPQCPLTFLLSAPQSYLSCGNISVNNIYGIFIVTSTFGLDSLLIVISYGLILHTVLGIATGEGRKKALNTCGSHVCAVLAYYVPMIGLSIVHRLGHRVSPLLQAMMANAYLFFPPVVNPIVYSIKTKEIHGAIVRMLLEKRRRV
In short: as §1

Measured: odorant receptor agonist call

CCCC(S)CCOC(C)=O (configuration not stated)
not listed: O51J1
inactive: all other assays above

CC(CO)CS (configuration not stated)
inactive: O52E8 | O52H1

CCCC(C)=CC(=O)O
inactive: O51J1

CC1=C(O)C(=O)C(C)O1 (configuration not stated)
not listed: O51J1
inactive: all other assays above

C=C(C)C1CCC(C)C(=O)C1 (configuration not stated)
inactive: O51F1 [1] | O51F1 [2]

CC(=O)c1c(C)c([N+](=O)[O-])c(C(C)(C)C)c([N+](=O)[O-])c1C
inactive: O52E8 | O52H1

CCC1OC(C)=C(O)C1=O (configuration not stated)
not listed: O51J1
inactive: all other assays above

CC1=NC(C)C(C)S1 (configuration not stated)
not listed: O51J1
inactive: all other assays above

CCCCCC(S)C(C)CO (configuration not stated)
inactive: O52E8 | O52H1

CCC(S)C(C)CO (configuration not stated)
inactive: O52E8 | O52H1
